Results as given in EPA's CvTdb concentration-time database.
Several values for one entry are separate records, joined by “and”; a condition that tells them apart may be missing. Equal values may be shown once.

Columns and labels:
Rat [1] = assay: concentration in plasma after dosing; conditions: dosed: Tamoxifen citrate, 0.3 mg/kg, iv, Male, Sprague-Dawley
Rat [2] = assay: concentration in plasma after dosing; conditions: dosed: Tamoxifen citrate, 0.3 mg/kg, iv, Male, Sprague-Dawley; remark: listed apart in the source
Rat [3] = assay: concentration in plasma after dosing; conditions: dosed: Tamoxifen citrate, 0.3 mg/kg, iv, Sprague-Dawley
Rat [4] = assay: concentration in plasma after dosing; conditions: dosed: Tamoxifen citrate, 0.3 mg/kg, iv, Female, Sprague-Dawley
Rat [5] = assay: concentration in plasma after dosing; conditions: dosed: Tamoxifen citrate, 0.3 mg/kg, iv, Male, Sprague-Dawley; remark: listed apart in the source
Rat [6] = assay: concentration in plasma after dosing; conditions: dosed: Tamoxifen citrate, 0.3 mg/kg, iv, Female, Sprague-Dawley; remark: listed apart in the source
Rat [7] = assay: concentration in plasma after dosing; conditions: dosed: Tamoxifen citrate, 0.3 mg/kg, iv, Female, Sprague-Dawley; remark: listed apart in the source
Rat [8] = assay: concentration in plasma after dosing; conditions: dosed: Tamoxifen citrate, 0.3 mg/kg, iv, Male, Sprague-Dawley; remark: listed apart in the source
Rat [9] = assay: concentration in plasma after dosing; conditions: dosed: Tamoxifen citrate, 0.3 mg/kg, iv, Female, Sprague-Dawley; remark: listed apart in the source
rat [10] = assay: concentration in blood after dosing; conditions: dosed: halothane, 50000 ppm, dermal, duration: 4 hr, male, F344
rat [11] = assay: concentration in blood after dosing; conditions: male
rat [12] = assay: concentration in blood after dosing; conditions: dosed: halothane, 50000 ppm, dermal, duration: 4 hr, male, F344; remark: listed apart in the source
rat [13] = assay: concentration in blood after dosing; conditions: dosed: halothane, 50000 ppm, dermal, duration: 4 hr, male, F344; remark: listed apart in the source
human = assay: negative times count back from the end of exposure; conditions: dosed: toluene, 200 mg/m^3, inhalation, duration: 2 hr, male
Outline: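 Sampling and analytical methods are those of each source and frequently went unreported. The concentration-versus-time and amount-versus-time points were compiled from published in vivo toxicokinetic studies and two structured collections. Most were digitised from plot screenshots with WebPlotDigitizer, with others copied from tables, in the reported units.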

rat [14] = assay: concentration in blood after dosing; conditions: dosed: isoflurane, 50000 ppm, dermal, duration: 4 hr, male, F344
rat [15] = assay: concentration in blood after dosing; conditions: dosed: isoflurane, 50000 ppm, dermal, duration: 4 hr, male, F344; remark: listed apart in the source
rat [16] = assay: concentration in blood after dosing; conditions: dosed: isoflurane, 50000 ppm, dermal, duration: 4 hr, male, F344; remark: listed apart in the source
rat [17] = assay: concentration in blood after dosing; conditions: dosed: isoflurane, 50000 ppm, dermal, duration: 4 hr, male, F344; remark: listed apart in the source
rat [18] = assay: concentration in blood after dosing; conditions: dosed: isoflurane, 50000 ppm, dermal, duration: 4 hr, male, F344; remark: listed apart in the source
rat [19] = assay: concentration in plasma after dosing; conditions: dosed: propylparaben, oral, male, Wistar

CC/C(=C(\c1ccccc1)c1ccc(OCCN(C)C)cc1)c1ccccc1 [Tamoxifen, free base]
concentration in plasma [ng/mL]
Conditions	Rat [1]	Rat [2]	Rat [4]	Rat [5]	Rat [6]	Rat [7]	Rat [8]	Rat [9]
0.25 h	23.4	17.9	19.2	–	9.8	–	27.8	10.6
0.5 h	17.5	14	16.9	–	7.72	–	21.3	11.7
1 h	11.1	9.45	12.4	5.39	6.48	11.8	12.5	7.86
2 h	6.63	5.39	8.82	5.6	6.85	6.28	7.97	6.98
4 h	4.12	13	4.36	5.43	5.08	4.6	4.45	4.36
8 h	–	–	–	4.84	–	–	–	–

concentration in plasma, Rat [3]
Conditions	0.25 h	0.5 h	1 h	2 h	4 h	8 h
Female	7.64 ng/mL and 17.2 ng/mL	7.57 ng/mL and 13.4 ng/mL	5.28 ng/mL	–	–	–
Male	7.83 ng/mL	8.42 ng/mL	5.43 ng/mL	4.66 ng/mL	5.32 ng/mL	5.19 ng/mL

FC(F)(F)C(Cl)Br (centres undefined) [halothane]
concentration in blood [ng/mL]
Conditions	0.5 h	1 h	2 h	3 h	4 h
rat [10]	3130	4930	5210	5410	7710
rat [12]	1300	–	3220	3020	2520
rat [13]	1420	2310	2600	3360	2720

rat [11], dosed: halothane, 50000 ppm, dermal, duration: 4 hr, F344
Conditions	concentration in blood [ng/mL]
0.5 h	623
1 h	2040
2 h	2110
3 h	2720
4 h	2190

O=C(O)CNC(=O)c1ccccc1 [hippuric acid]
human
Conditions	amount in urine after dosing [µmol/min]
3.981 h	2.61
7.978 h	0.699
12.06 h	0.451
20.04 h	0.258

Conditions	amount in urine after dosing [µmol/min]
human, -49 s, during exposure	4.88

FC(F)OC(Cl)C(F)(F)F (centres undefined) [isoflurane]
concentration in blood [ng/mL]
Conditions	rat [14]	rat [15]	rat [16]	rat [17]	rat [18]
0.5 h	1120	–	19.6	418	510
1 h	2500	–	–	1010	699
2 h	3610	1120	1730	–	1610
3 h	3220	1520	2030	1610	1720
4 h	2520	1210	824	516	915

rat [11], dosed: isoflurane, 50000 ppm, dermal, duration: 4 hr, F344
Conditions	concentration in blood
0.5 h	614 ng/mL
1 h	810 ng/mL and 1520 ng/mL
2 h	1610 ng/mL and 1420 ng/mL
3 h	1520 ng/mL
4 h	706 ng/mL

CCCCCCCC [octane]
concentration in blood, rat [11], dosed: octane, inhalation, duration: 2 hr, Fischer-344
Conditions	0.1291 h	0.3815 h	0.705 h	171 s	183 s
1000 ppm	3810 ng/mL and 4510 ng/mL	1730 ng/mL and 2020 ng/mL	777 ng/mL and 960 ng/mL	5730 ng/mL and 7180 ng/mL	–
5000 ppm	–	–	–	–	30200 ng/mL and 25900 ng/mL and 22800 ng/mL

CCCOC(=O)c1ccc(O)cc1 [propylparaben]
concentration in plasma [ng/mL], rat [19]
Conditions	0.2504 h	0.5008 h	0.9984 h	1.002 h	2 h	2.003 h	4 h	4.003 h	297 s
3 mg/kg	871	280	–	88.4	82.5	–	–	–	495
10 mg/kg	3140	1720	466	–	271	–	23.6	–	1790
100 mg/kg	8510	7830	4220	–	2980	–	495	–	8610
1000 mg/kg	14100	17200	–	11500	–	9040	–	6390	15900
